Values after ≈ are worked out from the molar mass of the structure shown.
Columns and labels:
Type in all cases: functional
[1] = Cytotoxicity against human SQC1 cells after 72 hrs by SRB method; settings: SQC1, 72 h, read-out: ED50 (the source's name)
In short: (§1)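 Cell lines kept in RPMI 1640 with 10% fetal bovine serum, 37 °C, 5% CO2, 100% humidity. Log-phase cells treated in triplicate with glycolipids over 0.16–20 μg/mL for 72 h at 37 °C, 5% CO2. Cell concentration determined by sulforhodamine B staining; ED50 taken as dose inhibiting 50% of control growth. Ellipticine as positive control.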

KB = test: Cytotoxicity against human KB cells after 72 hrs by SRB method; settings: read-out: ED50 (the source's name); in short: as §1
OVCAR = test: Cytotoxicity against human OVCAR cells after 72 hrs by SRB method; settings: read-out: ED50 (the source's name); in short: as §1
HCT-15 = test: Cytotoxicity against human HCT-15 cells after 72 hrs by SRB method; settings: HCT-15, 72 h, read-out: ED50 (the source's name); in short: as §1

Row | SMILES | EC50 [1] [µg/mL] | EC50 (KB) [µg/mL] | EC50 (OVCAR) [µg/mL] | EC50 (HCT-15) [µg/mL]
1 | Cc1c2ccncc2c(C)c2c1[nH]c1ccccc12 [ELLIPTECINE] | 0.41 (≈ 1.66 µM) | 0.33 (≈ 1.34 µM) | 0.58 (≈ 2.35 µM) | 0.24 (≈ 0.974 µM)
2 | CCCCC[C@H]1CCCCCCCCCC(=O)O[C@H]2[C@H](O)[C@@H](COC(=O)[C@H](C)[C@@H](C)O)O[C@@H](O[C@H]3[C@H](O1)O[C@H](C)[C@@H](O)[C@@H]3O)[C@@H]2O[C@@H]1O[C@@H](C)[C@H](O[C@@H]2O[C@H](C)[C@@H](O)[C@H](O)[C@H]2O)[C@@H](O)[C@H]1OC(=O)[C@@H](C)CC [ORIZABIN VIII] | > 15 | 7 (≈ 6.74 µM) | > 15 | > 15
3 | CCCCC[C@H]1CCCCCCCCCC(=O)O[C@@H]2[C@@H](O[C@@H]3O[C@H](C)[C@@H](O)[C@H](O)[C@H]3O)[C@H](C)O[C@@H](O[C@H]3[C@H](O[C@H]4[C@H](O1)O[C@H](C)[C@@H](O)[C@@H]4O)O[C@H](COC(=O)[C@H](C)[C@@H](C)O)[C@@H](O)[C@@H]3O)[C@@H]2OC(=O)[C@@H](C)CC [ORIZABIN VII] | > 15 | 7 (≈ 6.74 µM) | > 15 | > 15
4 | CCCCC[C@H]1CCCCCCCCCC(=O)O[C@@H]2[C@@H](O[C@@H]3O[C@H](C)[C@@H](O)[C@H](O)[C@H]3O)[C@H](C)O[C@@H](O[C@H]3[C@H](O[C@H]4[C@H](O1)O[C@H](C)[C@@H](O)[C@@H]4O)O[C@H](COC(=O)[C@@H](C)CC)[C@@H](O)[C@@H]3O)[C@@H]2OC(=O)[C@H](C)[C@@H](C)O [ORIZABIN VI] | > 15 | 7 (≈ 6.74 µM) | > 15 | > 15
5 | CCCCC[C@H]1CCCCCCCCCC(=O)O[C@@H]2[C@@H](O[C@@H]3O[C@H](C)[C@@H](OC(=O)[C@H](C)[C@@H](C)O)[C@H](O)[C@H]3O)[C@H](C)O[C@@H](O[C@H]3[C@H](O[C@H]4[C@H](O1)O[C@H](C)[C@@H](O)[C@@H]4O)O[C@H](CO)[C@@H](O)[C@@H]3O)[C@@H]2OC(=O)[C@@H](C)CC [ORIZABIN V] | > 15 | 7 (≈ 6.74 µM) | > 15 | > 15
6 | CCCCC[C@H]1CCCCCCCCCC(=O)O[C@@H]2[C@@H](O[C@@H]3O[C@H](C)[C@@H](O)[C@H](O)[C@H]3O)[C@H](C)O[C@@H](O[C@H]3[C@H](O[C@H]4[C@H](O1)O[C@H](C)[C@@H](O)[C@@H]4O)O[C@H](CO)[C@@H](O)[C@@H]3O)[C@@H]2OC(=O)[C@@H](C)CC [SCAMMONIN II] | > 15 | 7 (≈ 7.45 µM) | > 15 | > 15
7 | C/C=C(\C)C(=O)O[C@H]1[C@H](O)[C@@H](O)[C@H](O[C@@H]2[C@H]3OC(=O)CCCCCCCCC[C@H](CCCCC)O[C@@H]4O[C@H](C)[C@@H](O)[C@H](O)[C@H]4O[C@@H]4O[C@H](CO)[C@@H](O)[C@H](O)[C@H]4O[C@H](O[C@H]2C)[C@@H]3OC(=O)[C@@H](C)CC)O[C@@H]1C [SCAMMONIN I] | > 15 | 7 (≈ 6.85 µM) | > 15 | > 15

Reference: ChEMBL document CHEMBL1144082, “Orizabins V-VIII, tetrasaccharide glycolipids from the Mexican scammony root (Ipomoea orizabensis)” (1999)
